According to publication PMC3902791 (Molecular imaging and biology : MIB : the official …, 2012):
“And” between values parts separate entries of the source, which are not always exact repeats. Equal values may be shown once. Read-outs that look alike come from different tables or passages of the source.

Set-up: species or system human
Outline: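 Organ time–activity curves came from whole-body scan VOI data. These were fitted mono-exponentially in five animals; in the sixth, with two scans, a linear fit to the log values was used. Time-integrated activity coefficients were scaled by the ratio of body-mass-normalised human to CT-derived macaque organ masses. Intestinal values were split in thirds across small intestine, ULI and LLI. Organ doses (mSv/MBq) were computed per animal with the OLINDA/EXM 1.1 adult male model.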

## O=C(O)C[18F] [^18F-FACE, ^18F-fluoroacetate]
All, Mean±SD
  Dose to adult human model, Total body: 0.011±0.002 mSv/MBq
  ED effective dose, adult human model: 0.0211 mSv/MBq and 0.021±0.004 mSv/MBq
  EDE effective dose equivalent, adult human model: 0.023±0.004 mSv/MBq
  Organ dose to adult human model, Adrenals: 0.013±0.002 mSv/MBq
  Organ dose to adult human model, Brain: 0.00762 mSv/MBq and 0.008±0.002 mSv/MBq
  Organ dose to adult human model, Breasts: 0.00774 mSv/MBq and 0.008±0.001 mSv/MBq
  Organ dose to adult human model, Gallbladder wall: 0.0288 mSv/MBq and 0.029±0.010 mSv/MBq
  Organ dose to adult human model, Heart wall: 0.025±0.010 mSv/MBq
  Organ dose to adult human model, Kidneys: 0.0342 mSv/MBq and 0.034±0.008 mSv/MBq
  Organ dose to adult human model, LLI wall (lower large intestine): 0.075±0.027 mSv/MBq
  Organ dose to adult human model, Liver: 0.0307 mSv/MBq and 0.031±0.021 mSv/MBq
  Organ dose to adult human model, Lungs: 0.010±0.002 mSv/MBq
  Organ dose to adult human model, Muscle: 0.010±0.002 mSv/MBq
  Organ dose to adult human model, Osteogenic cells: 0.014±0.003 mSv/MBq
  Organ dose to adult human model, Ovaries: 0.016±0.002 mSv/MBq
  Organ dose to adult human model, Pancreas: 0.013±0.002 mSv/MBq
  Organ dose to adult human model, Red marrow: 0.0102 mSv/MBq and 0.010±0.002 mSv/MBq
  Organ dose to adult human model, Skin: 0.007±0.001 mSv/MBq
  Organ dose to adult human model, Small intestine: 0.037±0.011 mSv/MBq
  Organ dose to adult human model, Spleen: 0.011±0.002 mSv/MBq
  Organ dose to adult human model, Stomach wall: 0.012±0.002 mSv/MBq
  Organ dose to adult human model, Testes: 0.009±0.001 mSv/MBq
  Organ dose to adult human model, Thymus: 0.010±0.002 mSv/MBq
  Organ dose to adult human model, Thyroid: 0.00888 mSv/MBq and 0.009±0.002 mSv/MBq
  Organ dose to adult human model, ULI wall (upper large intestine): 0.056±0.019 mSv/MBq
  Organ dose to adult human model, Urinary bladder wall: 0.021±0.010 mSv/MBq
  Organ dose to adult human model, Uterus: 0.014±0.003 mSv/MBq
Female, Mean±SD
  Dose to adult human model, Total body: 0.010±0.002 mSv/MBq
  ED effective dose, adult human model: 0.018±0.001 mSv/MBq
  EDE effective dose equivalent, adult human model: 0.020±0.001 mSv/MBq
  Organ dose to adult human model, Adrenals: 0.012±0.002 mSv/MBq
  Organ dose to adult human model, Brain: 0.007±0.002 mSv/MBq
  Organ dose to adult human model, Breasts: 0.007±0.002 mSv/MBq
  Organ dose to adult human model, Gallbladder wall: 0.031±0.013 mSv/MBq
  Organ dose to adult human model, Heart wall: 0.019±0.006 mSv/MBq
  Organ dose to adult human model, Kidneys: 0.031±0.010 mSv/MBq
  Organ dose to adult human model, LLI wall (lower large intestine): 0.058±0.005 mSv/MBq
  Organ dose to adult human model, Liver: 0.021 ±0.009 mSv/MBq
  Organ dose to adult human model, Lungs: 0.009±0.002 mSv/MBq
  Organ dose to adult human model, Muscle: 0.009±0.002 mSv/MBq
  Organ dose to adult human model, Osteogenic cells: 0.014±0.004 mSv/MBq
  Organ dose to adult human model, Ovaries: 0.016±0.002 mSv/MBq
  Organ dose to adult human model, Pancreas: 0.012±0.002 mSv/MBq
  Organ dose to adult human model, Red marrow: 0.009±0.002 mSv/MBq
  Organ dose to adult human model, Skin: 0.007±0.002 mSv/MBq
  Organ dose to adult human model, Small intestine: 0.030±0.002 mSv/MBq
  Organ dose to adult human model, Spleen: 0.010±0.003 mSv/MBq
  Organ dose to adult human model, Stomach wall: 0.011±0.002 mSv/MBq
  Organ dose to adult human model, Thymus: 0.009±0.002 mSv/MBq
  Organ dose to adult human model, Thyroid: 0.009±0.003 mSv/MBq
  Organ dose to adult human model, ULI wall (upper large intestine): 0.044±0.003 mSv/MBq
  Organ dose to adult human model, Urinary bladder wall: 0.017±0.004 mSv/MBq
  Organ dose to adult human model, Uterus: 0.014±0.003 mSv/MBq
Male, Mean±SD
  Dose to adult human model, Total body: 0.012±0.001 mSv/MBq
  ED effective dose, adult human model: 0.025±0.003 mSv/MBq
  EDE effective dose equivalent, adult human model: 0.027±0.003 mSv/MBq
  Organ dose to adult human model, Adrenals: 0.014±0.002 mSv/MBq
  Organ dose to adult human model, Brain: 0.008±0.001 mSv/MBq
  Organ dose to adult human model, Breasts: 0.008±0.001 mSv/MBq
  Organ dose to adult human model, Gallbladder wall: 0.027±0.008 mSv/MBq
  Organ dose to adult human model, Heart wall: 0.031±0.010 mSv/MBq
  Organ dose to adult human model, Kidneys: 0.037±0.008 mSv/MBq
  Organ dose to adult human model, LLI wall (lower large intestine): 0.091±0.031 mSv/MBq
  Organ dose to adult human model, Liver: 0.040±0.026 mSv/MBq
  Organ dose to adult human model, Lungs: 0.010±0.001 mSv/MBq
  Organ dose to adult human model, Muscle: 0.010±0.001 mSv/MBq
  Organ dose to adult human model, Osteogenic cells: 0.015±0.001 mSv/MBq
  Organ dose to adult human model, Pancreas: 0.015±0.001 mSv/MBq
  Organ dose to adult human model, Red marrow: 0.011±0.001 mSv/MBq
  Organ dose to adult human model, Skin: 0.008±0.001 mSv/MBq
  Organ dose to adult human model, Small intestine: 0.044±0.012 mSv/MBq
  Organ dose to adult human model, Spleen: 0.012±0.001 mSv/MBq
  Organ dose to adult human model, Stomach wall: 0.013±0.001 mSv/MBq
  Organ dose to adult human model, Testes: 0.009±0.001 mSv/MBq
  Organ dose to adult human model, Thymus: 0.010±0.001 mSv/MBq
  Organ dose to adult human model, Thyroid: 0.009±0.001 mSv/MBq
  Organ dose to adult human model, ULI wall (upper large intestine): 0.068±0.021 mSv/MBq
  Organ dose to adult human model, Urinary bladder wall: 0.025±0.015 mSv/MBq
Administration of 185–370 MBq
  estimated effective dose for an adult human: 3.90–7.81 mSv
Adult male model
  radiation absorbed dose, intestines: 0.0366–0.0745 mSv/MBq
From animal 1, male
  Dose to adult human model, Total body: 0.012 mSv/MBq
  ED effective dose, adult human model: 0.022 mSv/MBq
  EDE effective dose equivalent, adult human model: 0.024 mSv/MBq
  Organ dose to adult human model, Adrenals: 0.016 mSv/MBq
  Organ dose to adult human model, Brain: 0.007 mSv/MBq
  Organ dose to adult human model, Breasts: 0.008 mSv/MBq
  Organ dose to adult human model, Gallbladder wall: 0.031 mSv/MBq
  Organ dose to adult human model, Heart wall: 0.035 mSv/MBq
  Organ dose to adult human model, Kidneys: 0.046 mSv/MBq
  Organ dose to adult human model, LLI wall (lower large intestine): 0.058 mSv/MBq
  Organ dose to adult human model, Liver: 0.067 mSv/MBq
  Organ dose to adult human model, Lungs: 0.011 mSv/MBq
  Organ dose to adult human model, Muscle: 0.010 mSv/MBq
  Organ dose to adult human model, Osteogenic cells: 0.014 mSv/MBq
  Organ dose to adult human model, Pancreas: 0.016 mSv/MBq
  Organ dose to adult human model, Red marrow: 0.011 mSv/MBq
  Organ dose to adult human model, Skin: 0.007 mSv/MBq
  Organ dose to adult human model, Small intestine: 0.031 mSv/MBq
  Organ dose to adult human model, Spleen: 0.012 mSv/MBq
  Organ dose to adult human model, Stomach wall: 0.013 mSv/MBq
  Organ dose to adult human model, Testes: 0.009 mSv/MBq
  Organ dose to adult human model, Thymus: 0.010 mSv/MBq
  Organ dose to adult human model, Thyroid: 0.009 mSv/MBq
  Organ dose to adult human model, ULI wall (upper large intestine): 0.045 mSv/MBq
  Organ dose to adult human model, Urinary bladder wall: 0.042 mSv/MBq
From animal 2, male
  Dose to adult human model, Total body: 0.012 mSv/MBq
  ED effective dose, adult human model: 0.025 mSv/MBq
  EDE effective dose equivalent, adult human model: 0.027 mSv/MBq
  Organ dose to adult human model, Adrenals: 0.014 mSv/MBq
  Organ dose to adult human model, Brain: 0.007 mSv/MBq
  Organ dose to adult human model, Breasts: 0.008 mSv/MBq
  Organ dose to adult human model, Gallbladder wall: 0.033 mSv/MBq
  Organ dose to adult human model, Heart wall: 0.038 mSv/MBq
  Organ dose to adult human model, Kidneys: 0.032 mSv/MBq
  Organ dose to adult human model, LLI wall (lower large intestine): 0.096 mSv/MBq
  Organ dose to adult human model, Liver: 0.041 mSv/MBq
